Screening data from PubChem BioAssay.
An excerpt weighted towards active compounds, which were near 2.5% of everything screened.
SIAE inh: human SIAE inhibition, primary screen; Q9HAT2; SIAE FP-Rh probe binding, fluorescence polarization; inhibition, % at 9.66 µM; actives 0.69% (n = 370,000);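 active = inhibition above a cutoff: mean of compounds within the control limits plus 3 SD of those, cut at about 17% in these data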;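 note: 0% = plate median of compound wells and 100% = probe without SIAE protein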
Target sequence (Q9HAT2 whole entry, looked up): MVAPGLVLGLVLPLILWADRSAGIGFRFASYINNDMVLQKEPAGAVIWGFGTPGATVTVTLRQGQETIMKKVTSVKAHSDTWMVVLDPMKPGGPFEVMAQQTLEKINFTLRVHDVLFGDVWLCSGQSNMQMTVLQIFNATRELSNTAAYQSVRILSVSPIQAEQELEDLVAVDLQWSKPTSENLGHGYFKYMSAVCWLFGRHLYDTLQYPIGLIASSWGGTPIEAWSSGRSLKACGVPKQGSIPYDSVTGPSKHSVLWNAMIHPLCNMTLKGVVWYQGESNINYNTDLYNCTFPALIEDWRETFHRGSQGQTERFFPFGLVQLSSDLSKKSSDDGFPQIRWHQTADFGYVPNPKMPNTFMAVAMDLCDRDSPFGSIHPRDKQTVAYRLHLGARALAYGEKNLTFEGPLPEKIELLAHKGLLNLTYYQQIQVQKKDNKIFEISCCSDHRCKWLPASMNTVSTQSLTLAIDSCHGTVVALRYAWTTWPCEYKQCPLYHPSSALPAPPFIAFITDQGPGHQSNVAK
HTRA1 inhibitor: blocks human HTRA1 serine peptidase | Q92743 | recombinant HTRA1, FP-rhodamine activity-based probe, fluorescence polarization | inhibition, % at 5.96 µM | actives 0.5% (n = 340,000); in the data active = inhibition above about 36%;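 note: 0% = enzyme with DMSO and 100% = wells lacking enzyme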
rCAG binder: molecules binding r(CAG) RNA repeats. r(CAG) RNA repeat, TO-PRO-1 dye displacement fluorescence. inhibition, % at 3 µM. actives 1.3% (n = 370,000). AID 651821;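 active = inhibition above the plate cutoff, the mean of all test compounds on that plate plus 3 SD, cut at about 35% in these data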;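 note: 0% = DMSO alone and 100% = 100 µM mitoxantrone as full dye displacement; higher means more dye released from RNA so lower well fluorescence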
mABHD4 FP: inhibitors of mouse ABHD4 | inhibition, % at 8.92 µM | purified mABHD4, FP-Rh probe fluorescence polarization | AID 720543 | actives 0.54% (n = 370,000);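 active = inhibition exceeding the mean over every tested compound plus 3 SD, cut at about 30% in these data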;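 note: 0% = plate median of compound wells and 100% = S159A mutant with DMSO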
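Assay system: mABHD4 protein; medium: HEPES pH 7.0, NaCl, Pluronic buffer; dosing: 8.92 µM, single dose; schedule: 45 min + 60 min at 25 °C; signal: FP readout, ex 525 nm / em 598 nm; read-out: normalized percent inhibition of probe labeling; repeats: single replicate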
TCR-CD3 inh: inhibitors of human TCR-CD3 interaction; TAMRA-labeled TCR probe fluorescence, biochemical; inhibition, % at 9.4 µM; actives 0.37% (n = 360,000); AID 651800; in the data active = inhibition above about 19%;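 note: recombinant mutant TCR 2C K166C tagged with TAMRA read by polarization; 0% = receptor in buffer alone and 100% = receptor with positive control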
rCAG binder conf: r(CAG) RNA repeat binding, confirmation; inhibition, % at 3 µM; actives 70% (n = 4,300); shares compounds with rCAG binder; TO-PRO-1 dye displacement fluorescence;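 active = inhibition above a per-plate cutoff, the mean inhibition of sample wells plus 3 SD, cut at about 35% in these data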;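 note: loss of TO-PRO-1 fluorescence as compound displaces dye from 1x1 AA loop RNA; 0% = DMSO only wells and 100% = 100 µM mitoxantrone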
dCAG dye counter: DNA CAG dye complex inhibition counter-screen; AID 652068; actives 94% (n = 4,300); d(CAG) DNA oligo TO-PRO-1 dye displacement, fluorescence; inhibition, % at 3 µM; shares compounds with rCAG binder;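 active = inhibition above its plate's cutoff, the mean test-well inhibition plus 3 SD, cut at about 4.8% in these data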;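 note: 0% = DNA dye mix with DMSO and 100% = 100 µM mitoxantrone; hits displace the dye from DNA and so lower well fluorescence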
dCAG dye DR: DNA CAG dye complex inhibition, dose response counter-screen | shares compounds with rCAG binder | DNA CAG/GTC duplex TO-PRO-1 dye displacement fluorescence | IC50, µM | actives 20% (n = 250) | AID 686960; in the data active = IC50 below about 10 µM
* hit, by the source's call; i = inactive; x = no result given; ! = repeats disagree.

SMILES	SIAE inh	HTRA1 inhibitor	rCAG binder	mABHD4 FP	TCR-CD3 inh	rCAG binder conf	dCAG dye counter	others
COc1ccc(Br)cc1CNC(=O)Cc1c(C(=O)O)[nH]c2ccc(Cl)cc12	0	x	58*	-13	12	45*	11*
FC(F)(F)c1cccc(NC(=S)Nc2ccc(Cl)c(Cl)c2)c1	3	x	5	0	4	x	x
CCOc1ccc(NC(=S)NNC(=O)c2cc(Br)ccc2Cl)cc1	7	-1	38*	4	-4	30	8.8*
COc1ccccc1N1CCN(C(=O)CNC(=O)c2cn(-c3ccccc3OC)c(=O)c3ccccc23)CC1	3	5	-3	-2	5	x	x
CCN(C(=O)COC(=O)c1ccccc1NC(=O)c1ccco1)C1CCS(=O)(=O)C1 (stereo unspecified)	-7	-6	2	-9	2	x	x
O=C(CSc1nc2ccccc2n1Cc1ccccc1Cl)N/N=C/c1ccccc1C(=O)O	-10	-29	39*	-1	0	54*	16*
CC(C)CCNC(=O)CSc1nc2c(c(=O)[nH]1)CCC2	0	x	x	0	x	x	x
O=C(Nc1ccc(OC(=O)c2ccco2)cc1)c1ccco1	-7	-4	2	-4	-1	x	x
Cc1ccc2[nH]c3ccccc3c(=O)c2c1	-2	-2	-2	9	-8	x	x
COc1ccc2ccccc2c1C=Nn1c(-c2cc(-c3ccccc3)n[nH]2)n[nH]c1=S	3	x	70*	6	x	58*	27*
Cc1ccc(-c2nn(-c3ccccc3)cc2/C=N/NS(=O)(=O)c2ccccc2)cc1	-58	-60	37*	-44	4	41*	14*
O=C(O)C(Cc1ccccc1)N1C(=O)c2c(Cl)c(Cl)c(Cl)c(Cl)c2C1=O (stereo unspecified)	3	-11	51*	-2	3	53*	17*
COC(=O)C1(C)NC(c2cccc(C)c2)C2C(=O)N(c3ccc(F)cc3)C(=O)C21 (stereo unspecified)	-2	6	0	0	0	x	x
O=C(Nc1cc(Br)ccc1O)c1cc(-c2ccco2)on1	-5	-6	43*	-16	0	42*	19*
Cc1ccc(NS(=O)(=O)c2ccc(CCC(=O)NCCCOC(C)C)cc2)cc1	1	-3	-1	-6	4	x	x
O=c1[nH][nH]c2c1[C@H](c1ccc(F)cc1)O[C@H](CCC(F)(F)F)C2	8	x	12	0	-7	x	x
Cc1noc(NS(=O)(=O)c2ccc(N/C=C\C(=O)c3ccc(Br)cc3)cc2)c1C	-8	-13	75*	3	4	74*	39*
CCN(CC)CCNC(=O)c1ccc(NC2=NC3CS(=O)(=O)CC3S2)cc1 (stereo unspecified)	-1	4	0	3	1	x	x
COc1ccc(/C=C2\SC(=S)N(C(C(=O)O)c3ccccc3)C2=O)c(OC)c1 (stereo unspecified)	-12	-62	79*	-7	3	79*	45*
CCc1nnc(NS(=O)(=O)c2ccc(NS(=O)(=O)c3ccccc3[N+](=O)[O-])cc2)s1	7	-4	12	-1	5	x	x
O=C(CSc1nccc(=O)[nH]1)Nc1ccc2ccccc2c1	5	-16	9	-4	-3	x	x
N=C1C2=C3Sc4ccccc4N3CCCC2=NN1c1cccc(S(=O)(=O)O)c1	1	-3	38*	11	-1	47*	11*
Cc1cc(C)cc(C(=O)N(NC(=O)Nc2ccc(Cl)cc2)C(C)(C)C)c1	-1	-4	6	3	3	x	x
CCOc1cc(/C=C\c2[nH]c(=O)[nH]c(=O)c2[N+](=O)[O-])ccc1OC(C)CC (stereo unspecified)	-8	x	22	-2	4	x	x
CC(C)=CCc1c2c(c3occ(-c4ccc(O)c(O)c4)c(=O)c3c1O)C=CC(C)(C)O2	-32	29	47*	2	2	43*	28*
SMILES	SIAE inh	HTRA1 inhibitor	rCAG binder	mABHD4 FP	TCR-CD3 inh	rCAG binder conf	dCAG dye counter	others
CCOC(=O)c1c(NC(=O)CSc2ccccc2C(=O)O)sc(C)c1C	-11	-10	40*	2	6	41*	13*
COc1ccc(/C=N/NC(=O)C(=O)/C=C2\NC3(CCCC3)Cc3ccccc32)cc1	-19	-78	13	-23	-2	x	x
Cc1ccc(Oc2ccc(NS(=O)(=O)c3cccc(C(=O)O)c3)cc2)cc1	-3	-12	38*	-9	3	38*	10*
Cc1ccc2[nH]c(O)c(N=NC(N)=S)c2c1	6	-3	3	1	1	x	x
O=C(CSc1nc2sc3c(c2c(=O)n1-c1ccc(Cl)cc1)CCC3)Nc1ccc(C(=O)O)cc1	-1	x	58*	-7	x	52*	22*
C[C@H](NC(=O)CCn1nnc2ccccc2c1=O)C(=O)O	3	9	1	2	11	x	x
O=C(COc1ccccc1)Nc1nnc(S(=O)(=O)N2CCCC2)s1	0	-1	21	2	10	x	x
Cc1c(-c2ccccc2)[n+](=O)c2c(n1[O-])CCC2	1	3	2	-3	8	x	x
Cc1cccc(NC(=O)CCNC(=O)c2ccccc2Cl)n1	5	5	-2	-1	-3	x	x
O=C1CCn2c1c(O)c1ccccc1c2=O	-2	7	0	8	-5	x	x
CC(C)c1ccc(C2c3[nH]c4ccccc4c3C[C@H]3C(=O)N(c4ccccc4C(=O)N4CCC(C(=O)O)CC4)C(=O)N23)cc1 (stereo partly specified)	-13	-6	42*	-3	4	61*	21*
COc1cccc(=O)c2c(C)n(CC(=O)c3ccccc3)c(C)c12	5	29	37*	26	6	33	17*
Cc1ccc(OCCC(=O)OCC(=O)Nc2ccc(C)cc2Cl)cc1	-7	-1	-5	-19	-5	x	x
CCCC(=O)NC(c1ccc(OC)cc1)c1ccc2cccnc2c1O (stereo unspecified)	12	27	6	4	-5	x	x
O=C(NNC(=S)Nc1cccc(C(F)(F)F)c1)c1ccc(Cl)cc1Cl	8	15	62*	-1	1	59*	21*
CCCCC(NC(=O)Cc1c(C)c2cc3c(C)c(C)oc3c(C)c2oc1=O)C(=O)O (stereo unspecified)	-3	4	38*	-10	-6	41*	9.7*
